Measured values as given in ChEMBL document CHEMBL1156952, “Synthesis and biological evaluations of novel bendazac lysine analogues as potent anticataract agents” (Bioorg Med Chem Lett, 2010).
Values after ≈ are worked out from the molar mass of the structure shown.

Assays:
[1] = Aqueous solubility of the compound; assay type: physicochemical; conditions: water (aqueous)
[2] = Anticataract activity against FeCl3/H2O2-induced cataract in rat lens assessed as slight degree of opacificaion at 0.5 mM treated 1 hr before FeCl3/H2O2 challenge measured after 24 hrs; assay type: functional, Lens of camera-type eye
In short: (§1)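 Isolated rat lenses were cultured in DMEM and challenged with FeCl3 (0.02%) plus H2O2 (0.5%). Compounds were added at 0.5 mM to the medium of transparent lenses, with a challenged, untreated control. Lenses were scored as the percentage at each opacification grade (−, +, ++, +++).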

[3] = Anticataract activity against FeCl3/H2O2-induced cataract in rat lens assessed as middle degree of opacificaion at 0.5 mM treated 1 hr before FeCl3/H2O2 challenge measured after 24 hrs; assay type: functional, Lens of camera-type eye; in short: as §1
[4] = Anticataract activity against FeCl3/H2O2-induced cataract in rat lens assessed as absence of opacificaion at 0.5 mM treated 1 hr before FeCl3/H2O2 challenge measured after 24 hrs; assay type: functional, Lens of camera-type eye; in short: as §1
[5] = Anticataract activity against FeCl3/H2O2-induced cataract in rat lens assessed as extensive mature nuclear opacity at 0.5 mM treated 1 hr before FeCl3/H2O2 challenge measured after 24 hrs; assay type: functional, Lens of camera-type eye; in short: as §1
[6] = Anticataract activity against FeCl3/H2O2-induced cataract in rabbit lens assessed as extensive mature nuclear opacity at 0.5 mM treated 1 hr before FeCl3/H2O2 challenge measured after 24 hrs; assay type: functional, Oryctolagus cuniculus, Lens of camera-type eye
[7] = Anticataract activity against FeCl3/H2O2-induced cataract in rabbit lens assessed as absence of opacificaion at 15 mM treated 1 hr before FeCl3/H2O2 challenge measured after 24 hrs; assay type: functional, Oryctolagus cuniculus, Lens of camera-type eye
[8] = Anticataract activity against FeCl3/H2O2-induced cataract in rabbit lens assessed as absence of opacificaion at 10 mM treated 1 hr before FeCl3/H2O2 challenge measured after 24 hrs; assay type: functional, Oryctolagus cuniculus, Lens of camera-type eye
[9] = Anticataract activity against FeCl3/H2O2-induced cataract in rabbit lens assessed as middle degree of opacificaion at 0.5 mM treated 1 hr before FeCl3/H2O2 challenge measured after 24 hrs; assay type: functional, Oryctolagus cuniculus, Lens of camera-type eye
[10] = Anticataract activity against FeCl3/H2O2-induced cataract in rabbit lens assessed as extensive mature nuclear opacity at 15 mM treated 1 hr before FeCl3/H2O2 challenge measured after 24 hrs; assay type: functional, Oryctolagus cuniculus, Lens of camera-type eye
[11] = Anticataract activity against FeCl3/H2O2-induced cataract in rabbit lens assessed as slight degree of opacificaion at 5 mM treated 1 hr before FeCl3/H2O2 challenge measured after 24 hrs; assay type: functional, Oryctolagus cuniculus, Lens of camera-type eye
[12] = Anticataract activity against FeCl3/H2O2-induced cataract in rabbit lens assessed as extensive mature nuclear opacity at 10 mM treated 1 hr before FeCl3/H2O2 challenge measured after 24 hrs; assay type: functional, Oryctolagus cuniculus, Lens of camera-type eye
[13] = Anticataract activity against FeCl3/H2O2-induced cataract in rabbit lens assessed as absence of opacificaion at 0.5 mM treated 1 hr before FeCl3/H2O2 challenge measured after 24 hrs; assay type: functional, Oryctolagus cuniculus, Lens of camera-type eye
[14] = Anticataract activity against FeCl3/H2O2-induced cataract in rabbit lens assessed as slight degree of opacificaion at 10 mM treated 1 hr before FeCl3/H2O2 challenge measured after 24 hrs; assay type: functional, Oryctolagus cuniculus, Lens of camera-type eye
[15] = Anticataract activity against FeCl3/H2O2-induced cataract in rabbit lens assessed as slight degree of opacificaion at 15 mM treated 1 hr before FeCl3/H2O2 challenge measured after 24 hrs; assay type: functional, Oryctolagus cuniculus, Lens of camera-type eye
[16] = Anticataract activity against FeCl3/H2O2-induced cataract in rabbit lens assessed as middle degree of opacificaion at 5 mM treated 1 hr before FeCl3/H2O2 challenge measured after 24 hrs; assay type: functional, Oryctolagus cuniculus, Lens of camera-type eye
[17] = Anticataract activity against FeCl3/H2O2-induced cataract in rabbit lens assessed as extensive mature nuclear opacity at 5 mM treated 1 hr before FeCl3/H2O2 challenge measured after 24 hrs; assay type: functional, Oryctolagus cuniculus, Lens of camera-type eye
[18] = Anticataract activity against FeCl3/H2O2-induced cataract in rabbit lens assessed as absence of opacificaion at 5 mM treated 1 hr before FeCl3/H2O2 challenge measured after 24 hrs; assay type: functional, Oryctolagus cuniculus, Lens of camera-type eye
[19] = Anticataract activity against FeCl3/H2O2-induced cataract in rabbit lens assessed as middle degree of opacificaion at 10 mM treated 1 hr before FeCl3/H2O2 challenge measured after 24 hrs; assay type: functional, Oryctolagus cuniculus, Lens of camera-type eye
[20] = Anticataract activity against FeCl3/H2O2-induced cataract in rabbit lens assessed as middle degree of opacificaion at 15 mM treated 1 hr before FeCl3/H2O2 challenge measured after 24 hrs; assay type: functional, Oryctolagus cuniculus, Lens of camera-type eye
[21] = Anticataract activity against FeCl3/H2O2-induced cataract in rabbit lens assessed as slight degree of opacificaion at 0.5 mM treated 1 hr before FeCl3/H2O2 challenge measured after 24 hrs; assay type: functional, Oryctolagus cuniculus, Lens of camera-type eye
Oryctolagus cuniculus [22] = organism: Oryctolagus cuniculus; assay: Induction of total-antioxidant capacity level in rabbit lens homogenates at 5 mM (Rvb= 0.04 u/mg); assay type: functional, tissue-based; conditions: Lens of camera-type eye
In short: (§2)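 Rabbit lenses were cultured in DMEM under FeCl3 (0.02%) plus H2O2 (2%) challenge, with compound at 5, 10 or 15 mM in the medium. Each group's lenses were then homogenized. Water-soluble protein, total antioxidant capacity and malondialdehyde were each measured in the homogenate with a reagent kit.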

Oryctolagus cuniculus [23] = organism: Oryctolagus cuniculus; assay: Reduction of malondialdehyde level in rabbit lens homogenates at 5 mM (Rvb= 0.46 +/-0.27 nmol/mg); assay type: functional, tissue-based; conditions: Lens of camera-type eye; in short: as §2
Oryctolagus cuniculus [24] = organism: Oryctolagus cuniculus; assay: Induction of water-solvent protein level in rabbit lens homogenates at 5 mM (Rvb= 7.40 +/-0.73 mg/mL); assay type: functional, tissue-based; conditions: Lens of camera-type eye; in short: as §2

| Structure (SMILES) | solubility [1] [µg/mL] | Activity [2] [%] | Activity [3] [%] | Activity [4] [%] | Activity [5] [%] | Activity [6] [%] | Activity [9] [%] | Activity [13] [%] | Activity [21] [%] | further results |
| --- | --- | --- | --- | --- | --- | --- | --- | --- | --- | --- |
| O=C(O)C(Oc1nn(Cc2cccc(Cl)c2)c2ccccc12)C(=O)O | < 1000 |  |  |  |  |  |  |  |  |  |
| NCCCC[C@H](N)C(=O)O.O=C(O)C(Oc1nn(Cc2cccc(F)c2)c2ccccc12)C(=O)O | 134000 | 55 | 45 | 0 | 0 |  |  |  |  |  |
| N[C@@H](Cc1c[nH]cn1)C(=O)O.O=C(O)C(Oc1nn(Cc2ccccc2)c2ccccc12)C(=O)O | 180000 | 85 | 15 | 0 | 0 | 0 | 35 | 0 | 65 | Activity [7]: 100%; Activity [8]: 90%; Activity [10]: 0%; Activity [11]: 70%; Activity [12]: 0%; Activity [14]: 10%; Activity [15]: 0%; Activity [16]: 0%; Activity [17]: 0%; Activity [18]: 30%; Activity [19]: 0%; Activity [20]: 0% |
| O=C(O)C(Oc1nn(Cc2cccc(F)c2)c2ccccc12)C(=O)O | 2000 (≈ 5.81 mM) |  |  |  |  |  |  |  |  |  |
| O=C([O-])C(Oc1nn(Cc2ccccc2)c2ccccc12)C(=O)[O-].[Na+].[Na+] | 3000 | 80 | 20 | 0 | 0 | 0 | 40 | 0 | 60 |  |
| O=C([O-])C(Oc1nn(Cc2cccc(F)c2)c2ccccc12)C(=O)[O-].[Na+].[Na+] | 3200 | 60 | 35 | 0 | 5 | 0 | 20 | 0 | 80 |  |
| O=C(O)COc1nn(Cc2ccccc2)c2ccccc12 |  |  |  |  |  |  |  |  |  | T-AOC level (Oryctolagus cuniculus [22]): 0.17 U/mg; MDA level (Oryctolagus cuniculus [23]): 0.22 nmol/mg; WSP level (Oryctolagus cuniculus [24]): 9.34 mg/mL |
| Cc1ccc(Cn2nc(OC(C(=O)O)C(=O)O)c3ccccc32)cc1 | < 1000 |  |  |  |  |  |  |  |  |  |
| NCCCC[C@H](N)C(=O)O.O=C(O)C(Oc1nn(Cc2cccc(Cl)c2)c2ccccc12)C(=O)O | 195000 | 55 | 30 | 0 | 15 | 65 | 35 | 0 | 0 |  |
| O=C(O)COc1nn(Cc2ccccc2)c2ccccc12 [BENDAZAC] | < 1000 |  |  |  |  |  |  |  |  |  |
| Cc1ccc(Cn2nc(OC(C(=O)[O-])C(=O)[O-])c3ccccc32)cc1.[K+].[K+] | < 1000 |  |  |  |  |  |  |  |  |  |
| NCCCC[C@H](N)C(=O)O.O=C(O)C(Oc1nn(Cc2ccc(Cl)cc2)c2ccccc12)C(=O)O | 312000 |  |  |  |  |  |  |  |  |  |
| NCCCC[C@H](N)C(=O)O.O=C(O)C(Oc1nn(Cc2ccccc2)c2ccccc12)C(=O)O | 123000 | 15 | 70 | 0 | 15 | 35 | 35 | 0 | 30 |  |
| O=C([O-])C(Oc1nn(Cc2cccc(Cl)c2)c2ccccc12)C(=O)[O-].[Na+].[Na+] | 1200 |  |  |  |  |  |  |  |  |  |
